Results taken from paper PMC3184254 (Nature Chemical Biology, 2011).
Read-outs that look alike come from different tables or passages of the source.

Columns and labels:
[1] = target: T1, SETD7 (Homo sapiens, UniProt Q8WTS6); assay: SAHH-coupled assay, SETD7; assay type: biochemical
T1 sequence (Q8WTS6 1-366): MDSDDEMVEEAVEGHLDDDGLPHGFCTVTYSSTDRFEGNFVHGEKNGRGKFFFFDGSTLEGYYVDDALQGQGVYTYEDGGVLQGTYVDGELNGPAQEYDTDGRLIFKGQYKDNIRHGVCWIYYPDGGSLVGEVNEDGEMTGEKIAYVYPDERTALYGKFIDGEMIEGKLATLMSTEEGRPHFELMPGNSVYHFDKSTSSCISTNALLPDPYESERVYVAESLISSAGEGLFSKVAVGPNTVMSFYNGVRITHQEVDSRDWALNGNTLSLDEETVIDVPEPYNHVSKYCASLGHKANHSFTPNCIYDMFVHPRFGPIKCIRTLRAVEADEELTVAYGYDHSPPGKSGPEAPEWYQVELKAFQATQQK
Summary of the method: (§1)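 A fluorescence-based coupled assay used S-adenosyl-L-homocysteine hydrolase to follow conversion of cofactor SAM to SAH by the methyltransferase. IC50 values are the average of at least two separate experiments.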

[2] = target: MLL (Homo sapiens, UniProt Q03164); assay: BPS Bioscience assay, MLL; assay type: biochemical
[3] = target: SUV39H1 (Homo sapiens, UniProt O43463); assay: BPS Bioscience assay, SUV39H1; assay type: biochemical
SUV39H1, sequence (O43463 whole entry, species assumed): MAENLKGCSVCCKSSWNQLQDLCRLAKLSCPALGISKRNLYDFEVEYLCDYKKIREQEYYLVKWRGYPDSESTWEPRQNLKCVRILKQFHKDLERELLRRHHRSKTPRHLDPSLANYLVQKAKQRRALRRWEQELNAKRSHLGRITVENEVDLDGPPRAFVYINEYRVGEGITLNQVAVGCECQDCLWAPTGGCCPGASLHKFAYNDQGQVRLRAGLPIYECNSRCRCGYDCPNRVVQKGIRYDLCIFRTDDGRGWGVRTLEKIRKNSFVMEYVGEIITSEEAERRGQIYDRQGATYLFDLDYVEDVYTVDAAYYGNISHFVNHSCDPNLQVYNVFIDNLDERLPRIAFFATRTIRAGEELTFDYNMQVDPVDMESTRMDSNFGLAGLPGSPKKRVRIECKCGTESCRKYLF

[4] = tested on: panel of 24 kinases; assay: Kinase selectivity panel; assay type: biochemical; details: at 1 μM; 24 kinases
[5] = tested on: MAGEA2 and DUB1 genes in J1 mES cells; assay: mRNA levels of G9a-regulated endogenous genes; assay type: cell-based, mouse; details: day 10; versus untreated or UNC0737-treated cells
[6] = Stability in cell media with or without cells; assay type: in vitro ADME; details: with or without MCF7, U2OS or H1299 cells, two types of cell media, 65 h
[7] = tested on: H3K9me2 levels in 22RV1 cells; assay: H3K9me2 in-cell western, 22RV1; assay type: cell-based; details: Homo sapiens, 22Rv1, read-out: IC50 for reduction of H3K9me2 levels
[8] = tested on: H3K9me2 levels in breast, prostate, colon carcinomas and normal fibroblast cells; assay: H3K9me2 in-cell western, tumor and normal cell lines; assay type: cell-based, human
[9] = target: PRMT3 (Homo sapiens, UniProt O60678); assay: SAHH-coupled assay, PRMT3; assay type: biochemical
PRMT3, sequence (O60678 whole entry, species assumed): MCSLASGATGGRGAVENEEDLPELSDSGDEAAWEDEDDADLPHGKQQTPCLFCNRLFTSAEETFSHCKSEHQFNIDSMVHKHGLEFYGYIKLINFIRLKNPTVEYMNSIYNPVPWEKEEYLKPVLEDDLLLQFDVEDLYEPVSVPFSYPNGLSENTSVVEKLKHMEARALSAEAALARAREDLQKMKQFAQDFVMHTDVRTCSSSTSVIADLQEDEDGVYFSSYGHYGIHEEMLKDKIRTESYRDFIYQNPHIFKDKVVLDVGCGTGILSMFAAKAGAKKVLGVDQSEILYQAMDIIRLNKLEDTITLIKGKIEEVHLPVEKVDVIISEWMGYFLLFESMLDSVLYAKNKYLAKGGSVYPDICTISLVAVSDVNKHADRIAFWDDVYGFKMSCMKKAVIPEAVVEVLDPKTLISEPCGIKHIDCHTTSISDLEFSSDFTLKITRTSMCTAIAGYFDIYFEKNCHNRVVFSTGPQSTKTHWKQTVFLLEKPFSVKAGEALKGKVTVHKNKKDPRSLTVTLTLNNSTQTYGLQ
Summary of the method: as §1

[10] = tested on: M1, M2 and M4; assay: M1, M2 and M4 functional assays; assay type: cell-based
[11] = tested on: H3K9me2 levels in MDA-MB-231 cells; assay: H3K9me2 in-cell western, MDA-MB-231; assay type: cell-based, human
[12] = tested on: histone marks in MDA-MB-231 cells; assay: Quantitative MS analysis of histone modifications; assay type: cell-based, human; details: 1 μM for 48 h
Summary of the method: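 MDA-MB-231 cells were treated at 1 µM for 48 h. Histones were acid-extracted, derivatized with propionic anhydride and digested with trypsin. Mock and treated samples carried D0 or D5 propionyl labels. Peptides were analysed by LC-MS/MS on an Orbitrap, with all data manually verified.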

[13] = target: T2, G9a (Homo sapiens, UniProt Q96KQ7); assay: Surface plasmon resonance; assay type: binding; details: SPR
T2 sequence (Q96KQ7 1-1210): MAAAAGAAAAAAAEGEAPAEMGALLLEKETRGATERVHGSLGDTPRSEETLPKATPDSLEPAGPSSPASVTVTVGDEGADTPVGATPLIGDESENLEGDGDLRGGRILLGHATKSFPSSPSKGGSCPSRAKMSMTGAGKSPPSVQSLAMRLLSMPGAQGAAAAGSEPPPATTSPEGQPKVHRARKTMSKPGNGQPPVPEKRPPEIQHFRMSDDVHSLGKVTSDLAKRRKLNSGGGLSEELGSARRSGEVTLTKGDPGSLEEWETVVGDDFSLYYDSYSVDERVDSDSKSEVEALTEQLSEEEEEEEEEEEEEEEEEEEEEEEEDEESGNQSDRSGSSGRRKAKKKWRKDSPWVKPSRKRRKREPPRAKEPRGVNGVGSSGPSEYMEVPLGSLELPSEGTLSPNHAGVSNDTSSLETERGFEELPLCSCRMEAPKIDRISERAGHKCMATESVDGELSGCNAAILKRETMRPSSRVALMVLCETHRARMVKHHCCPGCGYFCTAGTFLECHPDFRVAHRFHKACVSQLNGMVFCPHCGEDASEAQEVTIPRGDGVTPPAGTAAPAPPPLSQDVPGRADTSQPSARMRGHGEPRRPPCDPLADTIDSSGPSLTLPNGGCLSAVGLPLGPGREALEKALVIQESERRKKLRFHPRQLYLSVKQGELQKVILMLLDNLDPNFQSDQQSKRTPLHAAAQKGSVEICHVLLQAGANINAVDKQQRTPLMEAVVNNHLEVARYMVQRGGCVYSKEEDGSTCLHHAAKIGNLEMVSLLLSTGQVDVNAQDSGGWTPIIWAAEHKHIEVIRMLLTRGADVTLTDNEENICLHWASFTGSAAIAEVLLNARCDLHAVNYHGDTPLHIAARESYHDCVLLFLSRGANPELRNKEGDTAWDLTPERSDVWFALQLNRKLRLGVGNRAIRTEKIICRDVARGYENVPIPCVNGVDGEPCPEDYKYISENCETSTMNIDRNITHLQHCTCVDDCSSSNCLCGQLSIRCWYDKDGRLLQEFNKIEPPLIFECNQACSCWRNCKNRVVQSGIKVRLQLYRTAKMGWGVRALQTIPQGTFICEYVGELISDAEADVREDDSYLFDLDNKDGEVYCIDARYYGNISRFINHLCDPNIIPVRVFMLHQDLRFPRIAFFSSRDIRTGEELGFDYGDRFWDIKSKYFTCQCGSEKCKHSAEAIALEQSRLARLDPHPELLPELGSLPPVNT

[14] = tested on: HSC1-EF1α-EGFP-Puromycin retrovirus in J1 mES cells; assay: Reactivation of silent EGFP retrovirus vector, flow cytometry; assay type: cell-based, mouse
[15] = target: JMJD2E (Homo sapiens, UniProt B2RXH2); assay: Alphascreen assay, JMJD2E; assay type: biochemical
JMJD2E, sequence (B2RXH2 whole entry): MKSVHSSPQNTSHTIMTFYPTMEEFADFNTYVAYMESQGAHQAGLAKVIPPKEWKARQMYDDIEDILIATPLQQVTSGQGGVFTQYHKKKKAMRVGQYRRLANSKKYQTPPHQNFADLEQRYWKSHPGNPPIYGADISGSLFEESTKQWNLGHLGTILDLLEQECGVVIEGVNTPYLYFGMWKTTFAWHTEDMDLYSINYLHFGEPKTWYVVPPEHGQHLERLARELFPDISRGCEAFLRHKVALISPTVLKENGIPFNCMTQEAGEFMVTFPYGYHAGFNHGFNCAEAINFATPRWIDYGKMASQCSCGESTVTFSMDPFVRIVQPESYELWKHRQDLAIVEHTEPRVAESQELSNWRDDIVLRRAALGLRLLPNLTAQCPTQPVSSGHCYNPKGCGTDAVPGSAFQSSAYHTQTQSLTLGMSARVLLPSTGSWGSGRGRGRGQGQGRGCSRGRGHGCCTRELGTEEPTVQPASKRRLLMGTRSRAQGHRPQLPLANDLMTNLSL

[16] = Mouse drug metabolism and pharmacokinetic studies; assay type: in vivo; details: intravenous, oral or intraperitoneal administration
[17] = assay results from BPS Bioscience

Structure (SMILES): COc1cc2c(NC3CCN(C(C)C)CC3)nc(C3CCCCC3)nc2cc1OCCCN1CCCC1 [UNC0638]
- IC50 [1]: > 10000 nM
- IC50 ([1]; SAHH-coupled assay): inactive
- IC50 [2]: > 10000 nM
- IC50 [2, 17]: inactive
- IC50 [3]: > 10000 nM
- IC50 [3, 17]: inactive
- inhibition [4]: < 10%
- expression of DUB1 and MAGEA2 genes [5]: more highly expressed
- stability in cell media [6]: did not produce degradation products
- IC50 [7]: 48 nM
- IC50 ([8]; Homo sapiens, Fibroblast, read-out: potency in reducing H3K9me2 levels): 48 to 238 nM
- reduction of H3K9me2 levels ([8]; at 250 nM, variety of cell lines): 60–80%
- IC50 [9]: > 10000 nM
- IC50 ([9]; SAHH-coupled assay): inactive
- agonist activity [10]: no agonist activity
- IC90 ([11]; Homo sapiens, MDA-MB-231, read-out: IC90 for reduction of H3K9me2 levels): 250 nM
- cellular H3K9me2 levels after 4 d ([11]; MDA-MB-231 cells, 250 or 500 nM): equal or very close to those of G9a and GLP knockdown cells
- IC50 ([11]; read-out: IC50 for reduction of H3K9me2 levels, MDA-MB-231 cells, 48 h exposure, in-cell western): 80 nM
- levels of H3K9me2 by quantitative MS [12]: considerably lower
- levels of H3K9me3 by quantitative MS [12]: remained constant
- levels of H3K14ac by quantitative MS [12]: doubled
- disassociation rate (kd) [13]: 0.057 s⁻¹
- EGFP+ cells, maximal level ([14]; day 10, UNC0638 100, 250 or 500 nM, untreated 36%): 63%
- EGFP+ cells ([14]; day 12): 75%
- IC50 [15]: 4500 nM
- clearance [16]: high
- half-life [16]: short
- volume distribution [16]: high
